Active and inactive are the calls of the source. No cut-off for these calls is given here.
What was measured:
[1] = biological target: T1, Free fatty acid receptor 1 (Homo sapiens, UniProt O14842); assay: Agonist activity at human FFA1 transfected in 1321N1 cells assessed as calcium mobilization by microplate assay; assay type: functional, cell-based
Procedure, shortened: (§1)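 Calcium mobilization in hFFA1-expressing cells was measured as full concentration-response curves and reported as pEC50. Efficacy is % of the response to 10 μM of the reference agonist.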

[2] = biological target: T1, Free fatty acid receptor 1; assay: Agonist activity at human FFA1 transfected in 1321N1 cells assessed as calcium mobilization by microplate assay relative to 10 uM TUG-20; assay type: functional, cell-based; procedure, shortened: as §1
[3] = biological target: T2, Peroxisome proliferator-activated receptor gamma (Homo sapiens) (UniProt P37231); assay: Transactivation of human PPARgamma ligand binding domain transfected in mouse embryo fibroblasts assessed as renilla luciferase activity at 1 uM after 18 hrs by luminometry relative to 1 uM rosiglitazone
T2 sequence (whole entry): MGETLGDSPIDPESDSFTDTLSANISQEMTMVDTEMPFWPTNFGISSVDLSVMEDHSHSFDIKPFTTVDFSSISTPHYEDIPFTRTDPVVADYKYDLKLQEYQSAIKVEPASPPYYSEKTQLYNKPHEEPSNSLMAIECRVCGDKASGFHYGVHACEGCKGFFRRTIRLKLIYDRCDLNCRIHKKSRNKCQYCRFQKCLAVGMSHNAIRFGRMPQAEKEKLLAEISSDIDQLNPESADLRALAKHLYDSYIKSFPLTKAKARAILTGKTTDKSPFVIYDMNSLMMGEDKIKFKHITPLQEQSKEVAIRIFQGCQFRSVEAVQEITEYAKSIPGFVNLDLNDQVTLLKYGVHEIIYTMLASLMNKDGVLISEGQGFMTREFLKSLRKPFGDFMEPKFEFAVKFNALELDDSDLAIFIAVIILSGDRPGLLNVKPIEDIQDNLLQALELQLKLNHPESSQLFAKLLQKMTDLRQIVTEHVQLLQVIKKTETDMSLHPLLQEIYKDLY

Homo sapiens = organism: Homo sapiens; assay: Selectivity for human FFA1 over human PPARgamma
[4] = biological target: Free fatty acid receptor 2 (Homo sapiens) (UniProt O15552); assay: Agonist activity at human GPR43 in HEK293 cells
Sequence of Free fatty acid receptor 2 (Homo sapiens) (O15552 whole entry, looked up): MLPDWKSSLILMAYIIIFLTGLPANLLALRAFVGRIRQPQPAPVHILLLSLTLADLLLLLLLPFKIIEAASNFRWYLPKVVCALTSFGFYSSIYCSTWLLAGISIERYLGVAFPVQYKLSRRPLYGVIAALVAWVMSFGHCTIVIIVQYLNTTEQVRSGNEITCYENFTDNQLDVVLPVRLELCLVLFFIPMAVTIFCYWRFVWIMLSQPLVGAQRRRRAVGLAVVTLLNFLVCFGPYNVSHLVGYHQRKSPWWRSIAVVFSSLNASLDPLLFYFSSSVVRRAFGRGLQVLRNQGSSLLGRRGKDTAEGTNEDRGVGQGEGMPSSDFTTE

[5] = biological target: Free fatty acid receptor 3 (Homo sapiens) (UniProt O14843); assay: Agonist activity at human GPR41 in HEK293 cells
Sequence of Free fatty acid receptor 3 (Homo sapiens) (O14843 whole entry, looked up, the tested form may be a part): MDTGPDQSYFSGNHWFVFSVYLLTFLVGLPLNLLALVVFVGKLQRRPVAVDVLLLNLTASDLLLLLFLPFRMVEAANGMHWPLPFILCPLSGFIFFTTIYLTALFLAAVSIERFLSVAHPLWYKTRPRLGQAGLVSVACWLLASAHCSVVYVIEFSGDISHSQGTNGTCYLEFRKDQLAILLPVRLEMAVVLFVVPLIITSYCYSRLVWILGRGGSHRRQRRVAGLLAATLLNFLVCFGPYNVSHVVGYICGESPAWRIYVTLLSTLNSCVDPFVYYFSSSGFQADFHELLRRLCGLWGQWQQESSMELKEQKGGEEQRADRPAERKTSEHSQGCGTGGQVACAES

[6] = biological target: T2, Peroxisome proliferator-activated receptor gamma (Homo sapiens); assay: Transactivation of human PPARgamma ligand binding domain transfected in mouse embryo fibroblasts at 100 uM after 18 hrs analyzed by photinus and renilla luciferase activity by luminometry relative to 1 uM rosiglitazone
[7] = biological target: T1, Free fatty acid receptor 1; assay: Agonist activity at human FFA1 transfected in 1321N1 cells assessed as calcium mobilization by microplate assay in presence of 0.05 % bovine serum albumin; assay type: functional, cell-based
Procedure, shortened: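 Calcium-response assay at hFFA1, with 0.05% BSA added to the assay because the compound dissolves poorly.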

[8] = biological target: T1, Free fatty acid receptor 1; assay: Agonist activity at human FFA1 transfected in 1321N1 cells assessed as calcium mobilization by microplate assay in presence of 0.5 % bovine serum albumin; assay type: functional, cell-based
[9] = biological target: T1, Free fatty acid receptor 1; assay: Agonist activity at human FFA1 transfected in 1321N1 cells under serum-free condition after 1 hr by dose response curve/dynamic mass redistribution optical biosensor assay; assay type: functional, cell-based
Procedure, shortened: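 hFFA1-transfected 1321N1 cells were exposed to a range of agonist concentrations. Label-free dynamic mass redistribution was tracked over time as the resonant wavelength shift (pm), a read-out of receptor activation. pEC50 was taken from concentration-response curves of this signal.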

[10] = biological target: T1, Free fatty acid receptor 1; assay: Agonist activity at human FFA1 transfected in 1321N1 cells assessed as calcium mobilization by microplate assay relative to linoleic acid; assay type: functional, cell-based

T1 sequence (O14842 whole entry): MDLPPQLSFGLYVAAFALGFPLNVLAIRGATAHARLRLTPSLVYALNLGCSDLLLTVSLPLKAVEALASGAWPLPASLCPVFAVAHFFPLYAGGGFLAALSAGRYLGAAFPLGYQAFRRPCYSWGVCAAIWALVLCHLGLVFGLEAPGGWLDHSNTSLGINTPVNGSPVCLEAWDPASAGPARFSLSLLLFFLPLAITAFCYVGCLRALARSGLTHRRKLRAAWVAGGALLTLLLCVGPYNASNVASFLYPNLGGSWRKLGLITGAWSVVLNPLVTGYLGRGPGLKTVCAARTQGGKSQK

SMILES | EC50 [1] | Efficacy [2] | Activity [3] | fold change (FC) (Homo sapiens) | Activity [4] | Activity [5] | Activity [6] | EC50 [7] | EC50 [8] | EC50 [9] | Activity [10]
O=C(O)CCc1ccc(OCc2ccccc2Br)cc1 | 447 nM | 99% | inactive | > 100 | inactive | inactive |  |  |  |  | 
O=C(O)CCc1ccc(NCc2ccccc2)cc1 | 759 nM | 89% | inactive | > 100 | inactive | inactive | 7% |  |  |  | 
O=C(O)CCc1ccc(C#Cc2ccccc2)cc1 | 200 nM | 108% | inactive | > 100 | inactive | inactive |  |  |  |  | 
Cc1ccc(-c2cccc(CNc3ccc(CCC(=O)O)cc3)c2)cc1 | 126 nM | 92% | inactive | > 100 | inactive | inactive | 31% |  |  |  | 
O=C(O)CCc1ccc2oc(-c3ccccc3)cc2c1 | 2450 nM | 92% | inactive | > 100 | inactive | inactive | inactive |  |  |  | 
O=C(O)CCc1ccc(CCc2ccccc2)cc1 | 3630 nM | 116% | inactive | > 100 | inactive | inactive |  |  |  |  | 
O=C(O)CCc1ccc(OCc2ccccc2)c(I)c1 | 12600 nM | 81% | inactive | > 100 | inactive | inactive | 42% |  |  |  | 
Cc1ccccc1-c1cccc(COc2ccc(CCC(=O)O)cc2)c1 | 50.1 nM | 112% | inactive | > 100 | inactive | inactive | 37% | 81.3 nM | 562 nM | 263 nM | 
N#Cc1cccc(COc2ccc(CCC(=O)O)cc2)c1 | 525 nM | 102% | inactive | > 100 | inactive | inactive |  |  |  |  | 
O=C(O)CCc1ccc(COc2ccccc2)cc1 | 6310 nM | 88% | inactive | > 100 | inactive | inactive | inactive |  |  |  | 
O=C(O)CCc1ccc(OCc2cccc(-c3ccccc3)c2)cc1 | 135 nM | 105% | inactive | > 100 | inactive | inactive | 25% |  |  |  | 
O=C(O)CCc1ccc(OCc2ccc(-c3ccccc3)cc2)cc1 | 912 nM | 97% | inactive | > 100 | inactive | inactive | inactive |  |  |  | 
COc1ccccc1-c1cccc(COc2ccc(CCC(=O)O)cc2)c1 | 120 nM | 105% | inactive | > 100 | inactive | inactive | 37% |  |  |  | 
O=C(O)CCc1ccc(OCc2cccc(Oc3ccccc3)c2)cc1 | 57.5 nM | 98% | inactive | > 100 | inactive | inactive | 51% |  |  |  | 
O=C(O)CCc1ccc(OCc2ccc(Oc3ccccc3)cc2)cc1 | 204 nM | 98% | inactive | > 100 | inactive | inactive | 23% |  |  |  | 
O=C(O)CCc1ccc(OCc2ccccc2)cc1 [BENZYLOXYPHENYLPROPANOIC ACID] | 457 nM |  | inactive |  | inactive | inactive | 7% |  |  | 832 nM | 123%

SMILES | EC50 [1] | Efficacy [2] | Activity [3] | fold change (FC) (Homo sapiens) | Activity [4] | Activity [5] | Activity [6] | EC50 [7] | EC50 [8] | EC50 [9] | Activity [10]
O=C(O)CCc1ccc(OCc2cccc(C(F)(F)F)c2)cc1 | 83.2 nM | 103% | inactive | > 100 | inactive | inactive |  |  |  |  | 
O=C(O)CCc1ccc(OCc2ccc(Br)cc2)cc1 | 550 nM | 98% | inactive | > 100 | inactive | inactive |  |  |  |  | 
O=C(O)CCc1ccc(NCc2ccc(Oc3ccccc3)cc2)cc1 | 182 nM | 100% | inactive | > 100 | inactive | inactive | 34% |  |  |  | 
COc1ccccc1-c1cccc(CNc2ccc(CCC(=O)O)cc2)c1 | 69.2 nM | 109% | inactive | > 100 | inactive | inactive | 51% |  |  |  | 
O=C(O)CCc1ccc(CNc2ccccc2)cc1 | 21400 nM | 101% | inactive | > 100 | inactive | inactive | inactive |  |  |  | 
Cc1cc(Oc2ncc(C(F)(F)F)cc2Cl)ccc1CC1SC(=O)NC1=O (stereo unspecified) | 178 nM | 103% |  |  |  |  |  |  |  |  | 
CC(Oc1ccc(CCC(=O)O)cc1)c1ccccc1 (stereo unspecified) | 3310 nM | 106% | inactive | > 100 | inactive | inactive |  |  |  |  | 
O=C(O)CCc1ccc(NCc2cccc(-c3ccccc3)c2)cc1 | 53.7 nM | 101% | inactive | > 100 | inactive | inactive | 33% |  |  |  | 
O=C(O)CCc1ccc(NCc2cccc(Br)c2)cc1 | 174 nM | 110% | inactive | > 100 | inactive | inactive | 27% |  |  |  | 
O=C(O)CCc1ccc(OCc2ccccc2-c2ccccc2)cc1 |  |  | inactive | > 100 | inactive | inactive |  |  |  |  | 
O=C(O)CCc1ccc(NCc2ccc(-c3ccccc3)cc2)cc1 | 417 nM | 92% | inactive | > 100 | inactive | inactive | 23% |  |  |  | 
Cc1ccc(-c2cccc(COc3ccc(CCC(=O)O)cc3)c2)cc1 | 490 nM | 86% | inactive | > 100 | inactive | inactive | 15% |  |  |  | 
O=C(O)CCc1ccc(OCc2cccc(Br)c2)cc1 | 89.1 nM | 99% | inactive | > 100 | inactive | inactive | 19% |  |  |  | 
O=C(O)CCc1ccc(NCc2cccc(C(F)(F)F)c2)cc1 | 186 nM | 102% | inactive | > 100 | inactive | inactive |  |  |  |  | 
O=C(O)CCc1ccc(NCc2cccc(Oc3ccccc3)c2)cc1 [GW9508] | 28.8 nM | 103% |  |  |  |  | 54% |  |  | 87.1 nM | 

— ChEMBL document CHEMBL1773039, “Structure-Activity Study of Dihydrocinnamic Acids and Discovery of the Potent FFA1 (GPR40) Agonist TUG-469” (ACS Med Chem Lett, 2010)
